From ChEMBL document CHEMBL4765360, “Design, synthesis and biological evaluation of novel potent STAT3 inhibitors based on BBI608 for cancer therapy” (Eur J Med Chem, 2020)
The source made the active and inactive calls. The calls are words filed in the database; no cut-off is given here.

What was measured:
MDA-MB-231 [1] = assay: Antiproliferative activity against human MDA-MB-231 cells overexpressing STAT3 assessed as reduction in cell growth incubated for 48 hrs by CCK-8 assay; type: functional, cell-based; details: MDA-MB-231, 48 h
Summary of the method: (§1)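 Cells seeded at 5000-7000/well and allowed to settle for 8 h at 37 °C, 5% CO2. Graded compound concentrations were then added in triplicate (DMSO <0.1%) for 48 h. Medium was replaced with 10% CCK-8 for 4 h (MDA-MB-231, MDA-MB-468) or 1 h (HepG2), and A450 was read. IC50 is mean ± SD of at least three independent experiments. HepG2 was grown in high-glucose DMEM with 10% FBS.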

MDA-MB-468 = assay: Antiproliferative activity against human MDA-MB-468 cells overexpressing STAT3 assessed as reduction in cell growth incubated for 48 hrs by CCK-8 assay; type: functional, cell-based; details: MDA-MB-468, 48 h; summary of the method: as §1
HepG2 = assay: Antiproliferative activity against human HepG2 cells overexpressed STAT3 assessed as reduction in cell growth incubated for 48 hrs by CCK-8 assay; type: functional, cell-based; details: HepG2, 48 h; summary of the method: as §1
[2] = target: T1, Signal transducer and activator of transcription 3 (Homo sapiens, UniProt P40763); assay: Displacement of 5-FAM-GpYLPQTV-NH2 from His-tagged STAT3 (unknown origin) (127 to 722 residues) incubated for 30 mins followed by fluorescent peptide probe addition and measured after 1 hr by fluorescence polarization based competition binding assay
T1 sequence (P40763 whole entry, the tested form may be a part): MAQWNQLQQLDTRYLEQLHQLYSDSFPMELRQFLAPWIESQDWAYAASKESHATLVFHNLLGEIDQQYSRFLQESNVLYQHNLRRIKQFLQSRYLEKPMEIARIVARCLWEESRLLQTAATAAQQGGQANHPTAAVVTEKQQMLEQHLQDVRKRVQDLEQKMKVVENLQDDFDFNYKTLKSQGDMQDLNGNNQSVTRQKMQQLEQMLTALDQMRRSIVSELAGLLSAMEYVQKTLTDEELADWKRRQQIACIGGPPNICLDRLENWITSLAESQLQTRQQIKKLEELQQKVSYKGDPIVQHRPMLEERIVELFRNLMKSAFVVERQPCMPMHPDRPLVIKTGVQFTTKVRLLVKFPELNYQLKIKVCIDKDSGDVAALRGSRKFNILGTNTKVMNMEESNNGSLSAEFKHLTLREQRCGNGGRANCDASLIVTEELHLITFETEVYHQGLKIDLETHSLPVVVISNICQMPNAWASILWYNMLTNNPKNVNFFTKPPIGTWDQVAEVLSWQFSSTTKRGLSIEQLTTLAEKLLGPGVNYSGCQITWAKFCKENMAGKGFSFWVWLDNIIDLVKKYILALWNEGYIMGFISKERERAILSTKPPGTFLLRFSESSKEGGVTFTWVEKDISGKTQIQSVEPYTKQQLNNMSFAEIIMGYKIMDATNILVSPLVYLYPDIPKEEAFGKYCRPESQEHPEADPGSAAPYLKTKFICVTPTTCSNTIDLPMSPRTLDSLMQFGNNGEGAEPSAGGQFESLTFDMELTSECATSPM

[3] = target: T1, Signal transducer and activator of transcription 3; assay: Inhibition of STAT3 in human MDA-MB-231 cells assessed as reduction in STAT3 Y705 phosphorylation incubated for 24 hrs by Western blot analysis; type: cell-based; details: dose 0.75-3 µM
Summary of the method: (§2)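 MDA-MB-231 cells treated with a range of concentrations for 24 h. RIPA lysates with PMSF, 40 µg protein/lane, on 10% SDS-PAGE, then PVDF. Blocked in 5% milk/TBST for 2 h. Primary antibodies to STAT3, p-STAT3(Y705), STAT1, p-STAT1(Y701), c-Myc and Cyclin D1 overnight at 4 °C; GAPDH as loading control. HRP secondary for 1 h; ECL detection.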

MDA-MB-231 [4] = assay: Effect on STAT3 expression in human MDA-MB-231 cells at 0.75 to 3 uM incubated for 24 hrs by Western blot analysis; type: functional, cell-based; details: dose 0.75-3 µM; summary of the method: as §2
[5] = target: T1, Signal transducer and activator of transcription 3; assay: Inhibition of STAT3 in human MDA-MB-231 cells assessed as reduction in c-myc expression incubated for 24 hrs by Western blot analysis; type: cell-based; details: dose 0.75-3 µM; summary of the method: as §2
[6] = target: T1, Signal transducer and activator of transcription 3; assay: Inhibition of STAT3 in human MDA-MB-231 cells assessed as reduction in Cyclin D1 expression incubated for 24 hrs by Western blot analysis; type: cell-based; details: dose 0.75-3 µM; summary of the method: as §2
[7] = target: T2, Signal transducer and activator of transcription 1-alpha/beta (Homo sapiens) (UniProt P42224); assay: Inhibition of STAT1 in human MDA-MB-231 cells assessed as reduction in STAT1 Y701 phosphorylation at 0.75 to 3 uM incubated for 24 hrs by Western blot analysis; type: cell-based; details: dose 0.75-3 µM; summary of the method: as §2
T2 sequence (whole entry): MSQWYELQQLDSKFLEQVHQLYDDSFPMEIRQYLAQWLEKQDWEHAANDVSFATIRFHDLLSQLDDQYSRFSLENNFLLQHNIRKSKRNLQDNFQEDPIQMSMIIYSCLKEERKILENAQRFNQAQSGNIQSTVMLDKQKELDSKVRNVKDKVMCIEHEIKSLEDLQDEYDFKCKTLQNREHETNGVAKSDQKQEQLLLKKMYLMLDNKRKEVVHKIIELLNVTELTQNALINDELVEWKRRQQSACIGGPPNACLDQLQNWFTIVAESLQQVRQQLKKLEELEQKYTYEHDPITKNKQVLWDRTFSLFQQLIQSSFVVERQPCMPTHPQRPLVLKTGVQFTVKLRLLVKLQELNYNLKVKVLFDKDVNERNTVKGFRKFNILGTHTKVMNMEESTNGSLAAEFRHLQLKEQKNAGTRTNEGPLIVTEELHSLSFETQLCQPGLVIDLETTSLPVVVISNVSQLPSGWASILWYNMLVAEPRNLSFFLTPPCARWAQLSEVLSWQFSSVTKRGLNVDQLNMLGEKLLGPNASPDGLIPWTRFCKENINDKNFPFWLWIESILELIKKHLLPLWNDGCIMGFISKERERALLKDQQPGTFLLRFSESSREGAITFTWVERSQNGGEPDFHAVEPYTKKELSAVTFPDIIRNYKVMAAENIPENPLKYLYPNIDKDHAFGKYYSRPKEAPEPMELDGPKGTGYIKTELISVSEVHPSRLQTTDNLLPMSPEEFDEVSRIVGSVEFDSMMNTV

MDA-MB-231 [8] = assay: Effect on STAT1 expression in human MDA-MB-231 cells at 0.75 to 3 uM incubated for 24 hrs by Western blot analysis; type: functional, cell-based; details: dose 0.75-3 µM; summary of the method: as §2

SMILES	IC50 (MDA-MB-231 [1])	IC50 (MDA-MB-468)	IC50 (HepG2)	further results
CC(=O)c1cc2c(o1)C(=O)C(Nc1cccc(C)c1)=CC2=O	2620 nM	4540 nM	5500 nM	–
COc1cc(C)c(NC2=CC(=O)c3cc(C(C)=O)oc3C2=O)c(C)c1	670 nM	1530 nM	2010 nM	–
CC(=O)c1cc2c(o1)C(=O)C(Nc1ccccc1C(F)(F)F)=CC2=O	3120 nM	1750 nM	4040 nM	–
CC(=O)c1cc2c(o1)C(=O)C(NC1CCOCC1)=CC2=O	2070 nM	3230 nM	6800 nM	–
CC(=O)c1cc2c(o1)C(=O)c1ccccc1C2=O [NAPABUCASIN]	700 nM	–	840 nM	–
CC(=O)c1cc2c(o1)C(=O)C(Nc1c(C)cccc1C)=CC2=O	1880 nM	3300 nM	8030 nM	–
CC(=O)c1cc2c(o1)C(=O)C(Nc1ccccc1F)=CC2=O	2340 nM	2000 nM	2550 nM	–
CC(=O)c1cc2c(o1)C(=O)C(Nc1ccccc1)=CC2=O	1140 nM	1030 nM	1540 nM	–
CC(=O)c1cc2c(o1)C(=O)C(NC1CCCCC1)=CC2=O	2880 nM	4130 nM	6550 nM	–
CCc1ccccc1NC1=CC(=O)c2cc(C(C)=O)oc2C1=O	2000 nM	2460 nM	3380 nM	–
CC(=O)c1cc2c(o1)C(=O)C(Nc1ccc(C)c(C)c1)=CC2=O	2540 nM	1850 nM	8120 nM	–
CC(=O)c1cc2c(o1)C(=O)C(Nc1cc(C)cc(F)c1)=CC2=O	2620 nM	2110 nM	5660 nM	–
CC(=O)c1cc2c(o1)C(=O)C(Nc1ccccc1C)=CC2=O	560 nM	730 nM	1210 nM	IC50 [2]: 5550 nM; inhibition ([2]; time 1.5 hrs): Dose-dependent effect; inhibition [3]: Dose-dependent effect; Activity (MDA-MB-231 [4]): inactive; inhibition [5]: Dose-dependent effect; inhibition [6]: Dose-dependent effect; inhibition [7]: inactive; Activity (MDA-MB-231 [8]): inactive
CC(=O)c1cc2c(o1)C(=O)C(NC1CCCC1)=CC2=O	1230 nM	2470 nM	7170 nM	–
O=[N+]([O-])c1ccc2c(c1)S(=O)(=O)C=C2	2640 nM	1920 nM	–	–
CC(=O)c1cc2c(o1)C(=O)C(Nc1ccc(N(C)C)cc1)=CC2=O	1530 nM	1830 nM	1510 nM	–
CC(=O)c1cc2c(o1)C(=O)C(Nc1ccc(C(F)(F)F)cc1)=CC2=O	3700 nM	2270 nM	6170 nM	–
CC(=O)c1cc2c(o1)C(=O)C(Nc1ccc(OC(C)C)cc1)=CC2=O	1110 nM	1180 nM	1040 nM	–
CC(=O)c1cc2c(o1)C(=O)C(NC1CC1)=CC2=O	940 nM	1970 nM	1830 nM	–
COc1ccc(NC2=CC(=O)c3cc(C(C)=O)oc3C2=O)c(C)c1	2460 nM	2920 nM	5900 nM	–
COc1cccc(NC2=CC(=O)c3cc(C(C)=O)oc3C2=O)c1	1480 nM	1550 nM	2360 nM	–
COc1ccccc1NC1=CC(=O)c2cc(C(C)=O)oc2C1=O	920 nM	1050 nM	2410 nM	–
CC(=O)c1cc2c(o1)C(=O)C(Nc1cccc(C(F)(F)F)c1)=CC2=O	1510 nM	1160 nM	1990 nM	–
CC(=O)c1cc2c(o1)C(=O)C(NC1CCC1)=CC2=O	4870 nM	8840 nM	6750 nM	–
CC(=O)c1cc2c(o1)C(=O)C(Nc1ccc(C)cc1)=CC2=O	900 nM	3120 nM	1850 nM	–
CC(=O)c1cc2c(o1)C(=O)C(Nc1cccc(F)c1)=CC2=O	3500 nM	2500 nM	5340 nM	–
CC(=O)c1cc2c(o1)C(=O)C(Nc1ccc(F)cc1)=CC2=O	3210 nM	7770 nM	8010 nM	–
